Measured values reported in ChEMBL document CHEMBL1143299, “Synthesis and biological activity of novel shikonin analogues” (Bioorg Med Chem Lett, 2009).
pIC50: −log10 of the molar value. Calls of active or inactive are those of the source. The calls are words filed in the database; no cut-off is given here.

Experiments:
Assay type in all cases: functional, cell-based
[1] = system: HeLa; assay: Cytotoxicity agaisnt human HeLa cells by SRB assay
Procedure, shortened: (§1)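 IC50 from three independent experiments; growth inhibition read by SRB (adherent lines) or MTT (HL60, K562).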

[2] = system: HL-60; assay: Cytotoxicity against human HL60 cells by MTT assay; procedure, shortened: as §1
[3] = system: MDA-MB-231; assay: Reduction of hypoxia-induced HIF1alpha accumulation in human MDA-MB-231 cells at 10 uM by Western blotting analysis
Procedure, shortened: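 MDA-MB-231 cells (5 × 10⁵) treated at 10 µM, held in hypoxia (1% O₂) for 10 h, then lysed in 1× SDS loading buffer (pH 6.8 Tris–HCl, DTT, SDS) and boiled. Equal lysate amounts run on 10% SDS–PAGE, transferred to nitrocellulose, probed for HIF-1α and β-actin with HRP secondary antibodies, detected by ECL. Representative of three independent experiments.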

[4] = system: HCT-116; assay: Cytotoxicity agaisnt human HCT116 cells by SRB assay; procedure, shortened: as §1
[5] = system: MDA-MB-231; assay: Cytotoxicity agaisnt human MDA-MB-231 cells by SRB assay; procedure, shortened: as §1
[6] = Cytotoxicity agaisnt human KB-3-1 cells by SRB assay; procedure, shortened: as §1
[7] = system: KB; assay: Cytotoxicity agaisnt vincristine-resistant human KB cells by SRB assay; procedure, shortened: as §1
[8] = Cytotoxicity agaisnt human Rh30 cells by SRB assay; conditions: SJRH30; procedure, shortened: as §1
[9] = system: K562; assay: Cytotoxicity agaisnt human K562 cells by MTT assay; procedure, shortened: as §1
[10] = system: A549; assay: Cytotoxicity agaisnt human A549 cells by SRB assay; procedure, shortened: as §1
[11] = system: HT-29; assay: Cytotoxicity agaisnt human HT29 cells by SRB assay; procedure, shortened: as §1

Compound | pIC50 [1] | pIC50 [2] | further results
CC(C)C(NS(=O)(=O)c1ccc(Cl)cc1)C1=CC(=O)c2c(O)ccc(O)c2C1=O (centres undefined) | 5.06 |  | 
Cc1ccc(S(=O)(=O)NC(C)C2=CC(=O)c3c(O)ccc(O)c3C2=O)cc1 (centres undefined) | 5.27 | 7.52 | 
CCOC(=O)c1ccc(S(=O)(=O)NC(C)C2=CC(=O)c3c(O)ccc(O)c3C2=O)cc1 (centres undefined) | 5.65 | 6.92 | 
Cc1ccccc1S(=O)(=O)NC(C1=CC(=O)c2c(O)ccc(O)c2C1=O)C(C)C (centres undefined) | 6.10 | 6.72 | 
CC(NS(=O)(=O)c1ccc(F)cc1)C1=CC(=O)c2c(O)ccc(O)c2C1=O (centres undefined) | 5.19 | 7.05 | 
CC(NS(=O)(=O)c1ccccc1Br)C1=CC(=O)c2c(O)ccc(O)c2C1=O (centres undefined) | 5.21 | 6.92 | Activity [3]: Active
CC(C)C(NS(=O)(=O)c1ccc(Br)cc1)C1=CC(=O)c2c(O)ccc(O)c2C1=O (centres undefined) | 5.12 |  | 
CC(C)C(NS(=O)(=O)c1ccc(F)cc1)C1=CC(=O)c2c(O)ccc(O)c2C1=O (centres undefined) | 5.18 |  | 
CC(NS(=O)(=O)c1ccc(Br)cc1)C1=CC(=O)c2c(O)ccc(O)c2C1=O (centres undefined) | 5.28 | 7.00 | 
COc1ccc(S(=O)(=O)NC(C2=CC(=O)c3c(O)ccc(O)c3C2=O)C(C)C)cc1 (centres undefined) | 5.05 |  | 
COc1ccc(S(=O)(=O)NC(C2=CC(=O)c3c(O)ccc(O)c3C2=O)C(C)C)c(OC)c1 (centres undefined) | 5.56 | 6.40 | 
CCOC(=O)c1ccc(S(=O)(=O)NC(C2=CC(=O)c3c(O)ccc(O)c3C2=O)C(C)C)cc1 (centres undefined) | 6.07 | 6.82 | pIC50 [4]: 5.42; pIC50 [5]: 5.33; pIC50 [6]: 4.93; pIC50 [7]: 4.88; pIC50 [8]: 5.59; pIC50 [9]: 4.74; pIC50 [10]: 4.94; pIC50 [11]: 5.55
COc1ccc(S(=O)(=O)NC(C)C2=CC(=O)c3c(O)ccc(O)c3C2=O)cc1 (centres undefined) | 5.42 | 7.70 | 
CC(NS(=O)(=O)c1ccc(Cl)cc1)C1=CC(=O)c2c(O)ccc(O)c2C1=O (centres undefined) | 6.09 | 6.60 | pIC50 [4]: 5.49; Activity [3]: Active; pIC50 [5]: 5.35; pIC50 [6]: 5.16; pIC50 [7]: 4.91; pIC50 [8]: 5.72; pIC50 [9]: 4.70; pIC50 [10]: 5.08; pIC50 [11]: 5.89
Cc1ccccc1S(=O)(=O)NC(C)C1=CC(=O)c2c(O)ccc(O)c2C1=O (centres undefined) | 5.35 | 7.15 | Activity [3]: Active
Cc1ccc(S(=O)(=O)NC(C2=CC(=O)c3c(O)ccc(O)c3C2=O)C(C)C)cc1 (centres undefined) | 5.31 |  | 
CC(=O)c1ccc(S(=O)(=O)NC(C)C2=CC(=O)c3c(O)ccc(O)c3C2=O)cc1 (centres undefined) | 5.24 | 6.59 | 
CC(C)=CC[C@@H](O)C1=CC(=O)c2c(O)ccc(O)c2C1=O [SHIKONIN] | 4.87 | 6.36 | Activity [3]: Active
CC(C)C(NS(=O)(=O)c1cccc(Br)c1)C1=CC(=O)c2c(O)ccc(O)c2C1=O (centres undefined) | 6.07 | 6.10 | 
COc1cc([C@@H]2c3cc4c(cc3[C@@H](O)[C@H]3COC(=O)[C@H]23)OCO4)cc(OC)c1O [4'-DEMETHYLEPIPODOPHYLLOTOXIN] | 6.01 | 6.09 | 
CC(=O)c1ccc(S(=O)(=O)NC(C2=CC(=O)c3c(O)ccc(O)c3C2=O)C(C)C)cc1 (centres undefined) | 5.42 | 6.96 | 
CC(NS(=O)(=O)c1cccc(Br)c1)C1=CC(=O)c2c(O)ccc(O)c2C1=O (centres undefined) | 5.20 | 6.80 | Activity [3]: Active
COc1ccc(S(=O)(=O)NC(C)C2=CC(=O)c3c(O)ccc(O)c3C2=O)c(OC)c1 (centres undefined) | 4.71 | 6.30 | 
CC(C)C(NS(=O)(=O)c1ccccc1Br)C1=CC(=O)c2c(O)ccc(O)c2C1=O (centres undefined) | 5.08 | 6.47 | 
